Measurements as given in ChEMBL document CHEMBL1125273, “Synthesis and biological evaluation of quinocarcin derivatives: thioalkyl-substituted quinones and hydroquinones” (J Med Chem, 1991).
In brackets after ≈: the same amount, converted by molar mass.

Assays:
[1] = test system: HeLa; experiment: In vitro concentration required to inhibit the growth of HeLa S3 cells by 50%; format: functional, cell-based; settings: Homo sapiens
How it was run: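 HeLa S3 cells (5 × 10⁴) seeded in Eagle's MEM with 10% FBS and 0.06 mg/mL kanamycin; graded drug concentrations, diluted in growth medium, added 24 h after seeding. Incubated 72 h at 37 °C, humidified 5% CO₂. Monolayers then washed, detached with 0.05% trypsin/0.02% EDTA and counted electronically; IC50 taken as concentration giving 50% growth inhibition.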

[2] = Antitumor activity in vivo in CD2F1 mice measured in terms of percent increase in lifespan calculated at a dose of 50 mg/kg intraperitoneally on day one.; format: functional; settings: Mus musculus, ip, route intraperitoneal
How it was run: (§1)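 P388 lymphocytic leukemia cells (1×10^6) were implanted ip into CD2F1 mice (about 22 g), five mice per group. Drug was given ip from the day after implantation, either once (day 1) or daily on days 1–5. ILS = (T/C − 1) × 100, where T and C are the median survival times of treated and control mice.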

[3] = Ratio of the ILS tested compound/quinocarcin was determined in CD2F1 mice on days 1-5.; format: functional, Mus musculus
How it was run: (§2)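 CD2F1 mice (5 per group) received 10^6 P388 cells ip. Drug was given ip on day 1 or on days 1–5. ILS was taken as (T/C − 1) × 100 from median survival times, and each compound's ILS was divided by the ILS of quinocarcin.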

[4] = Antitumor activity in vivo in CD2F1 mice measured in terms of percent increase in lifespan calculated at a dose of 12.5 mg/kg intraperitoneally on day one.; format: functional; settings: Mus musculus, ip, route intraperitoneal; how it was run: as §1
[5] = Antitumor activity in vivo in CD2F1 mice measured in terms of percent increase in lifespan calculated at a dose of 6.25 mg/kg intraperitoneally on days 1-5.; format: functional; settings: Mus musculus, ip, route intraperitoneal; how it was run: as §1
[6] = Ratio of the ILS tested compound/quinocarcin was determined for day one in CD2F1 mice.; format: functional, Mus musculus; how it was run: as §2
[7] = Antitumor activity in vivo in CD2F1 mice measured in terms of percent increase in lifespan calculated at a dose of 50 mg/kg intraperitoneally on days 1-5.; format: functional; settings: Mus musculus, ip, route intraperitoneal; how it was run: as §1
[8] = Antitumor activity in vivo in CD2F1 mice measured in terms of percent increase in lifespan calculated at a dose of 25 mg/kg intraperitoneally on day one.; format: functional; settings: Mus musculus, ip, route intraperitoneal; how it was run: as §1
[9] = Antitumor activity in vivo in CD2F1 mice measured in terms of percent increase in lifespan calculated at a dose of 6.25 mg/kg intraperitoneally on day one.; format: functional; settings: Mus musculus, ip, route intraperitoneal; how it was run: as §1
[10] = Antitumor activity in vivo in CD2F1 mice measured in terms of percent increase in lifespan calculated at a dose of 1.56 mg/kg intraperitoneally on days 1-5.; format: functional; settings: Mus musculus, ip, route intraperitoneal; how it was run: as §1
[11] = test system: CCRF S-180; experiment: Ratio of ILS tested compound/quinocarcin against murine sarcoma S-180 tumor cell line implanted subcutaneously in mice and the compound administered intravenously at a dose of 12.5 mg/kg on days 1-5.; format: functional, Mus musculus; settings: route intravenous
[12] = test system: Homo sapiens; experiment: Ratio of ILS tested compound/quinocarcin against human mammary carcinoma MX-1 cell line implanted subcutaneously in mice and the compound administered intravenously at a dose of 4.67 mg/kg on days 1-5.c means number of cured mice.; format: functional; settings: route intravenous
[13] = Antitumor activity in vivo in CD2F1 mice measured in terms of percent increase in lifespan calculated at a dose of 3.13 mg/kg intraperitoneally on days 1-5.; format: functional; settings: Mus musculus, ip, route intraperitoneal; how it was run: as §1
[14] = test system: Homo sapiens; experiment: Ratio of ILS tested compound/quinocarcin against human mammary carcinoma MX-1 cell line implanted subcutaneously in mice and the compound administered intravenously at a dose of 2.97 mg/kg on days 1-5.; format: functional; settings: route intravenous
[15] = test system: CCRF S-180; experiment: Ratio of ILS tested compound/quinocarcin against murine sarcoma S-180 tumor cell line implanted subcutaneously in mice and the compound administered intravenously at a dose of 3.13 mg/kg on days 1-5.; format: functional, Mus musculus; settings: route intravenous

| Compound | IC50 [1] [µg/mL] | R [3] | ILS at 6.25 mg/kg [5] [%] | R [6] | ILS at 6.25 mg/kg [9] [%] | also measured |
| --- | --- | --- | --- | --- | --- | --- |
| COc1c2c(c(OC)c(SC(C)C)c1SC(C)C)[C@H](CO)N1C(C#N)[C@@H]3C[C@@H](C(=O)O)[C@H]([C@@H]1C2)N3C (some centres undefined) | 0.17 (≈ 0.317 µM) | – | – | – | – | ILS at 50 mg/kg [2]: 7% |
| CCSc1c(O)c2c(c(O)c1OC)[C@H](CO)N1C(C#N)[C@@H]3C[C@@H](C(=O)O)[C@H]([C@@H]1C2)N3C (some centres undefined) | 1.18 (≈ 2.62 µM) | 0.79 | 58 | 0.65 | – | ILS at 12.5 mg/kg [4]: 28% |
| CC(C)Sc1c(O)c2c(c(O)c1SC(C)C)[C@H](CO)N1C(C#N)[C@@H]3C[C@@H](C(=O)O)[C@H]([C@@H]1C2)N3C (some centres undefined) | < 0.03 | 1.09 | 102 | 1 | – | ILS at 12.5 mg/kg [4]: 51% |
| CCOC(=O)CSC1=C(SCC(=O)OCC)C(=O)C2=C(C[C@H]3[C@H]4[C@H](C(=O)O)C[C@@H](C(C#N)N3[C@H]2CO)N4C)C1=O (some centres undefined) | 9.96 (≈ 16.8 µM) | – | – | – | – | ILS at 50 mg/kg [7]: 30% |
| CCCSC1=C(SCCC)C(=O)C2=C(C[C@H]3[C@H]4[C@H](C(=O)O)C[C@@H](C(C#N)N3[C@H]2CO)N4C)C1=O (some centres undefined) | 0.05 (≈ 0.0989 µM) | 0.48 | 42 | 1.17 | – | ILS at 25 mg/kg [8]: 56% |
| CCSC1=C(SCC)C(=O)C2=C(C[C@H]3[C@H]4[C@H](C(=O)O)C[C@@H](C(C#N)N3[C@H]2CO)N4C)C1=O (some centres undefined) | 0.11 (≈ 0.23 µM) | 0.42 | 51 | 1.16 | – | ILS at 12.5 mg/kg [4]: 50% |
| COC1=C(SC(C)C)C(=O)C2=C(C[C@H]3[C@H]4[C@H](C(=O)O)C[C@@H](C5OC[C@@H]2N53)N4C)C1=O (some centres undefined) | 2.37 (≈ 5.45 µM) | 0.63 | – | 1.25 | 30 | ILS at 1.56 mg/kg [10]: 51% |
| CCSC1=C(OC)C(=O)C2=C(C[C@H]3[C@H]4[C@H](C(=O)O)C[C@@H](C(C#N)N3[C@H]2CO)N4C)C1=O (some centres undefined) | 2.42 (≈ 5.41 µM) | 0.65 | 51 | 0.67 | 29 | T/C [11]: 0.47 |
| CN1[C@@H]2[C@H](C(=O)O)C[C@H]1C(C#N)N1[C@@H](CO)c3c(O)c(SCCO)c(SCCO)c(O)c3C[C@@H]21 (some centres undefined) | 3.24 (≈ 6.33 µM) | 0.39 | 41 | 0.44 | 18 | – |
| CC(C)SC1=C(SC(C)C)C(=O)C2=C(C[C@H]3[C@H]4[C@H](C(=O)O)C[C@@H](C5OC[C@@H]2N53)N4C)C1=O (some centres undefined) | 0.0019 (≈ 0.00397 µM) | 1.11 | – | 1.57 | 69 | T/C [12]: 0; ILS at 3.13 mg/kg [13]: 98%; T/C [14]: 0.046; T/C [15]: 0.73 |
| CCSc1c(O)c2c(c(O)c1SCC)[C@H](CO)N1C(C#N)[C@@H]3C[C@@H](C(=O)O)[C@H]([C@@H]1C2)N3C (some centres undefined) | < 0.03 | – | – | – | – | – |
